Source: ChEMBL document CHEMBL4052661, “Structure Based Design of N-(3-((1H-Pyrazolo[3,4-b]pyridin-5-yl)ethynyl)benzenesulfonamides as Selective Leucine-Zipper and Sterile-α Motif Kinase (ZAK) Inhibitors” (J Med Chem, 2017)

Key:
[1] = target: Mast/stem cell growth factor receptor Kit (Homo sapiens, UniProt P10721, V559D); test: Binding affinity to partial length human KIT V559D mutant expressed in Escherichia coli BL21 by active-site-dependent competition assay
Outline: (§1)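 Active-site-dependent competition binding (KINOMEscan) run by an outside service across a panel of 468 kinases (403 nonmutated, 65 mutated); reported as binding constant Kd.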

[2] = Oral bioavailability in Sprague-Dawley rat at 10 mg/kg by HPLC/MS analysis; format: ADME, organism-based; details: in vivo
Outline: (§2)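 Sprague-Dawley rats given a single oral dose of 10 mg/kg; plasma exposure (AUC), half-life and oral bioavailability derived.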

[3] = target: T1, Dual specificity mitogen-activated protein kinase kinase 5 (Homo sapiens, UniProt Q13163); test: Binding affinity to partial length human MEK5 expressed in HEK293 cells by active-site-dependent competition assay; format: cell-based; outline: as §1
T1 sequence (Q13163 whole entry): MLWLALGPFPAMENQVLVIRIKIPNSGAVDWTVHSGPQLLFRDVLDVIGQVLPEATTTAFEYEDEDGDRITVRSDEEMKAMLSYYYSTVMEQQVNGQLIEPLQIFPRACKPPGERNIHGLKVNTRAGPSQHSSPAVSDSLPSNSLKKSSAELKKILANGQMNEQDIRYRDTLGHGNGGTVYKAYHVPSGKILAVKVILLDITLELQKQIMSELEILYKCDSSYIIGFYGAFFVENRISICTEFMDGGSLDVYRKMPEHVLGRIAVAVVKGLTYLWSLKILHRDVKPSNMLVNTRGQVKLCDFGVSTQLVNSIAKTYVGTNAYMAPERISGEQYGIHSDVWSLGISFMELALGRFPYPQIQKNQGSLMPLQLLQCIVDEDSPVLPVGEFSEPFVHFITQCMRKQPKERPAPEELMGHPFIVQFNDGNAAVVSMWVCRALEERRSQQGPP

[4] = target: T2, Serine/threonine-protein kinase B-raf (Homo sapiens, UniProt P15056, V600E); test: Binding affinity to partial length human BRAF V600E mutant expressed in HEK293 cells by active-site-dependent competition assay; format: cell-based; outline: as §1
[5] = target: Aurora kinase B (Homo sapiens, UniProt Q96GD4); test: Binding affinity to partial length human AURKB expressed in HEK293 cells by active-site-dependent competition assay; format: cell-based; outline: as §1
[6] = target: Serine/threonine-protein kinase SIK1 (Homo sapiens, UniProt P57059); test: Binding affinity to partial length human SIK expressed in Escherichia coli BL21 by active-site-dependent competition assay; outline: as §1
[7] = target: T2, Serine/threonine-protein kinase B-raf; test: Inhibition of partial length human BRAF V600E mutant expressed in HEK293 cells using Ser/Thr3 as substrate after 1 hr by FRET-based Z'-Lyte assay
Outline: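 Z'-Lyte FRET assay with Ser/Thr3 peptide in kinase buffer; the final reaction held 0.002 ng B-Raf for wild type. Incubated 1 h at room temperature, then 1 h development to cleave nonphosphorylated peptide, then stop reagent. Controls: phosphopeptide for 100% phosphorylation, buffer instead of ATP for 100% inhibition, DMSO vehicle for 0% inhibition. Means of 3 independent experiments.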

[8] = test system: Rattus norvegicus; test: Inhibition of myocardial hypertrophy in po dosed spontaneous hypertensive WKY rat model assessed as downregulation of BNP levels administered for 4 continuous weeks by Western blot method; format: functional, organism-based
Outline: (§3)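 Spontaneously hypertensive rats given oral 0, 10 or 20 mg/kg/day for 4 continuous weeks alongside normotensive Wistar-Kyoto controls; left ventricles harvested after sacrifice for Western blot analysis.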

[9] = test system: Rattus norvegicus; test: Inhibition of myocardial hypertrophy in po dosed spontaneous hypertensive WKY rat model assessed as decrease in left ventricular mass at diastole administered for 4 continuous weeks; format: functional, organism-based
Outline: (§4)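 Spontaneously hypertensive rats randomized into 3 groups given oral 0, 10 or 20 mg/kg/day for 4 continuous weeks; normotensive Wistar-Kyoto rats as reference; n = 6 per group. After sacrifice, left ventricles were collected to measure mass at diastole and systole; heart sections stained with hematoxylin and eosin for cardiomyocyte arrangement.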

[10] = test system: Rattus norvegicus; test: AUC (0 to infinity) in Sprague-Dawley rat at 10 mg/kg, po by HPLC/MS analysis; format: ADME, organism-based; parameters: dose 10 mg/kg, time infinity, route oral; details: in vivo; outline: as §2
[11] = target: Mast/stem cell growth factor receptor Kit (Homo sapiens, UniProt P10721); test: Binding affinity to partial length human KIT expressed in Escherichia coli BL21 by active-site-dependent competition assay; outline: as §1
[12] = target: T3, Tyrosine-protein kinase FRK (Homo sapiens, UniProt P42685); test: Binding affinity to partial length human FRK expressed in Escherichia coli BL21 by active-site-dependent competition assay; outline: as §1
[13] = test system: Mast/stem cell growth factor receptor Kit (Homo sapiens), P10721 [L576P]; test: Inhibition of partial length human KIT L576P mutant expressed in Escherichia coli BL21 assessed as remaining activity at 1 uM after 1 hr by KINOMEscan method
Outline: (§5)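 Active-site-dependent competition binding screen run by an outside provider across a 468-kinase panel (403 nonmutated, 65 mutated kinases).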

[14] = Half life in Sprague-Dawley rat at 10 mg/kg, po by HPLC/MS analysis; format: ADME, organism-based; details: in vivo; outline: as §2
[15] = target: T4, Dual specificity mitogen-activated protein kinase kinase 5 (Homo sapiens) (UniProt Q13163); test: Inhibition of partial length human MEK5 expressed in HEK293 cells assessed as remaining activity at 1 uM after 1 hr by KINOMEscan method; format: cell-based; outline: as §5
T4 sequence (whole entry): T1 sequence (Q13163 whole entry)

[16] = test system: Rattus norvegicus; test: Inhibition of myocardial hypertrophy in po dosed spontaneous hypertensive WKY rat model assessed as restoration of cardiomyocyte disarrangement to normal phenomena administered for 4 continuous weeks by Hematoxylin and eosin staining-based light microscopic method; format: functional, organism-based; outline: as §4
[17] = test system: Mast/stem cell growth factor receptor Kit (Homo sapiens), P10721 [V559D]; test: Inhibition of partial length human KIT V559D mutant expressed in Escherichia coli BL21 assessed as remaining activity at 1 uM after 1 hr by KINOMEscan method; outline: as §5
[18] = Protein binding in mouse plasma at 1 uM after 4 hrs by equilibrium dialysis method; format: ADME, cell-free; details: read-out: PPB (converted)
[19] = test system: Rattus norvegicus; test: Inhibition of myocardial hypertrophy in po dosed spontaneous hypertensive WKY rat model assessed as decrease in left ventricular mass at systole administered for 4 continuous weeks; format: functional, organism-based; outline: as §4
[20] = target: Mitogen-activated protein kinase kinase kinase 20 (Homo sapiens, UniProt Q9NYL2); test: Inhibition of partial length human ZAK expressed in Escherichia coli BL21 assessed as remaining activity at 1 uM after 1 hr by KINOMEscan method; outline: as §5
[21] = test system: Rattus norvegicus; test: Inhibition of myocardial hypertrophy in po dosed spontaneous hypertensive WKY rat model assessed as decrease in p38 phosphorylation administered for 4 continuous weeks by Western blot method; format: functional, organism-based; outline: as §3
[22] = target: T3, Tyrosine-protein kinase FRK; test: Inhibition of partial length human FRK expressed in Escherichia coli BL21 assessed as remaining activity at 1 uM after 1 hr by KINOMEscan method; outline: as §5
[23] = test system: Rattus norvegicus; test: Inhibition of myocardial hypertrophy in spontaneous hypertensive WKY rat model assessed as left ventricular mass at diastole at 20 mg/kg, po administered for 4 continuous weeks (reference value: 1.2 +/- 0.052 g); format: functional; outline: as §4
[24] = species on record: Rattus norvegicus; test: Inhibition of ZAK in Ang-2-induced rat H9c2 cells assessed as decrease in JNK phosphorylation by Western blot analysis
[25] = target: Tyrosine-protein kinase Srms (Homo sapiens, UniProt Q9H3Y6); test: Binding affinity to partial length human SRMS expressed in HEK293 cells by active-site-dependent competition assay; format: cell-based; outline: as §1
Chain of Tyrosine-protein kinase Srms (Q9H3Y6 whole entry): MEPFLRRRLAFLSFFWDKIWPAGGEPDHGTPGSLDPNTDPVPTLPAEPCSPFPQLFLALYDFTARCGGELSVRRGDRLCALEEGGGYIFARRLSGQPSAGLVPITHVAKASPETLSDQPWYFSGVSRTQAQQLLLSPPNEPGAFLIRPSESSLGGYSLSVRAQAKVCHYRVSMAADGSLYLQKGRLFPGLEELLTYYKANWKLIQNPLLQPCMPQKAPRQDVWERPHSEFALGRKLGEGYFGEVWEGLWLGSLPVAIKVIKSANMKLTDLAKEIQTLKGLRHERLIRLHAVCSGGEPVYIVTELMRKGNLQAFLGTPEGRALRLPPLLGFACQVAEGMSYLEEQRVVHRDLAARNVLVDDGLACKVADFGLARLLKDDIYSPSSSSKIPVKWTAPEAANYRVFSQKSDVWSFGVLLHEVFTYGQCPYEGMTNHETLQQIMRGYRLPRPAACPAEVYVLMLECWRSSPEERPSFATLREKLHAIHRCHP

T3 sequence (P42685 whole entry): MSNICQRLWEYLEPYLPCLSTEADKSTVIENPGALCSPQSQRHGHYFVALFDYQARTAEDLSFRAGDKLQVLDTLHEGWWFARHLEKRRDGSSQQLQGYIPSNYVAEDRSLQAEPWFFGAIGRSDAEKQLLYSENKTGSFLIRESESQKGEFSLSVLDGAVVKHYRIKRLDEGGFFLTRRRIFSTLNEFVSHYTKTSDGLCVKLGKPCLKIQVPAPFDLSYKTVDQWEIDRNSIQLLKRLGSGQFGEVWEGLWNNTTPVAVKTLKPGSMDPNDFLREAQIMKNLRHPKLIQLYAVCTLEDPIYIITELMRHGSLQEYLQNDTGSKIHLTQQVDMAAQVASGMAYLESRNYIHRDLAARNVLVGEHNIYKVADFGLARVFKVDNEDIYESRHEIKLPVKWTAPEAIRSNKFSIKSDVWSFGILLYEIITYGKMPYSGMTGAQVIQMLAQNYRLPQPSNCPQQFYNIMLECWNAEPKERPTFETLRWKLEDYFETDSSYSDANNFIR
T2 sequence (P15056 2-766 V600E limits assumed): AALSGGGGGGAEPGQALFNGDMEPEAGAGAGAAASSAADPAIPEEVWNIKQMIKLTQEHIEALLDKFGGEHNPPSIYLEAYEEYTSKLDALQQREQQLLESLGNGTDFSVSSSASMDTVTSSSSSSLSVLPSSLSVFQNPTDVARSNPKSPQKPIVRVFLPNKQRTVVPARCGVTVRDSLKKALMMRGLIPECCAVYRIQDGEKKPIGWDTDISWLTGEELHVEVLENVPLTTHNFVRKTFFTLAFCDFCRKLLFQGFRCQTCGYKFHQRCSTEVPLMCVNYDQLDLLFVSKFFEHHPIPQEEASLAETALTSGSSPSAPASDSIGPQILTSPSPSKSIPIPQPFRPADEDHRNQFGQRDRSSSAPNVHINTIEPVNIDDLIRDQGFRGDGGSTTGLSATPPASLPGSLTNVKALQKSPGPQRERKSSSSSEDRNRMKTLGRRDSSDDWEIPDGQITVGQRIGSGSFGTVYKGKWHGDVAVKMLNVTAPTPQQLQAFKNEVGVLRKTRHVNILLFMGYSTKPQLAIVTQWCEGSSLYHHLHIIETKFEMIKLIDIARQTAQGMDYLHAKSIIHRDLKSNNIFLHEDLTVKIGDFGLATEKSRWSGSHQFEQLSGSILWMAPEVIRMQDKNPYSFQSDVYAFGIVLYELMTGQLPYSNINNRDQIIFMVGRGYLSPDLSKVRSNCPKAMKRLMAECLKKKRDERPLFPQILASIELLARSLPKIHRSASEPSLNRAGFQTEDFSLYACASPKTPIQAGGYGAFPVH
Chain of Aurora kinase B (Q96GD4 whole entry): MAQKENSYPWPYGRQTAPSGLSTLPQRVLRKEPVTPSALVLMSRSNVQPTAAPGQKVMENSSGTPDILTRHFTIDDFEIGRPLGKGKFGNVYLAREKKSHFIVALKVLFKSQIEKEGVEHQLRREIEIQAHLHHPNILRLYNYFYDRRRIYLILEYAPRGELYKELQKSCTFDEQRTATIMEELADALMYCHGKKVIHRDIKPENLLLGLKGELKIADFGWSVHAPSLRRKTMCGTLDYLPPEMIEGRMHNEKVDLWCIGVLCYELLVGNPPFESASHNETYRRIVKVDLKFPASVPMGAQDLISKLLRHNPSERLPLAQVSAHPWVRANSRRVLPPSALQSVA
Chain of Serine/threonine-protein kinase SIK1 (P57059 whole entry): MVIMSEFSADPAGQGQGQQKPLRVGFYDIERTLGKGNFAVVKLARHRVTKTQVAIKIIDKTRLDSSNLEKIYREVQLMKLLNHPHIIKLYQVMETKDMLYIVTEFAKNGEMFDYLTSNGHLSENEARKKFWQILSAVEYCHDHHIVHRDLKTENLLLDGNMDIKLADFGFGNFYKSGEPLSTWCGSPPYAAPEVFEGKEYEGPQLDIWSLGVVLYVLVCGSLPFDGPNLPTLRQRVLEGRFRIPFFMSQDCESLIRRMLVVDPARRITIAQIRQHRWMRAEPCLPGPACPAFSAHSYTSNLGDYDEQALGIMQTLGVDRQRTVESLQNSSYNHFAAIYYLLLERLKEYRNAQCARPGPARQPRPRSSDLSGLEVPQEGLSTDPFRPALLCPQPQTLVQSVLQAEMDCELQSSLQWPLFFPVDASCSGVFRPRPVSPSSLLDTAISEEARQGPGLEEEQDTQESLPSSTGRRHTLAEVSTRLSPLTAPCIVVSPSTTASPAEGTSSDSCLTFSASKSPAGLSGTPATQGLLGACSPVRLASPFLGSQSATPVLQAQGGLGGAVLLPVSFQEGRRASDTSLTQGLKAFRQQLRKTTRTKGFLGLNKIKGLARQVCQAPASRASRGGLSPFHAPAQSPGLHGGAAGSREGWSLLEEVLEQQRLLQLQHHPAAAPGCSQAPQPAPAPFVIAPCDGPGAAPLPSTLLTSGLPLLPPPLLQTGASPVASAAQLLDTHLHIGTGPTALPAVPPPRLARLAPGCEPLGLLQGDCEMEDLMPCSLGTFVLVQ
Chain of Mast/stem cell growth factor receptor Kit (Homo sapiens), P10721 [V559D] (P10721 whole entry V559D): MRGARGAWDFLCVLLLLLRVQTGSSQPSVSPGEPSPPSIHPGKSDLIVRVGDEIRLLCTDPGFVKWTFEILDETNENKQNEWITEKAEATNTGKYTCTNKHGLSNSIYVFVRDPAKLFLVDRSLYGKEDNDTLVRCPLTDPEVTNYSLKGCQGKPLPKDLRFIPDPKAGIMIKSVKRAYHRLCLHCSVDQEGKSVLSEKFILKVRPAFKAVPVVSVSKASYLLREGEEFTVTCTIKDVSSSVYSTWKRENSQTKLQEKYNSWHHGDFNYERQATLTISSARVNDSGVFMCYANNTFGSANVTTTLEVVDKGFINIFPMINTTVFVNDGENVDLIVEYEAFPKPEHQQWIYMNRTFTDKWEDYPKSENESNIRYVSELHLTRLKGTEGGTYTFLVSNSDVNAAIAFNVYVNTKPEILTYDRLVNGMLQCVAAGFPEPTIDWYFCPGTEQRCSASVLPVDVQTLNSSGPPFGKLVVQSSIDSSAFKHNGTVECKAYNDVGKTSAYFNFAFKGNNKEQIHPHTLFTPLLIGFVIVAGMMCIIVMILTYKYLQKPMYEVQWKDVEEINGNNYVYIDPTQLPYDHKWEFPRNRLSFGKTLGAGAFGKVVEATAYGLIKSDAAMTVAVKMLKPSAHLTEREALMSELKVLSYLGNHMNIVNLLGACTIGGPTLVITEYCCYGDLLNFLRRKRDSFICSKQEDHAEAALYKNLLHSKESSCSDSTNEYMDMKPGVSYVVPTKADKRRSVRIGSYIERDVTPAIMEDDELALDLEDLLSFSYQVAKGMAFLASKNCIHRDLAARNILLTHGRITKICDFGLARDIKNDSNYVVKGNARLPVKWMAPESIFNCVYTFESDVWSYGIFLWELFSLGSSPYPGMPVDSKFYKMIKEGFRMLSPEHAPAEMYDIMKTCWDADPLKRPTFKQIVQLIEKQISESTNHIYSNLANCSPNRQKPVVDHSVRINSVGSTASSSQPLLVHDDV
Chain of Mast/stem cell growth factor receptor Kit (Homo sapiens), P10721 [L576P] (P10721 whole entry L576P): as the sequence (P10721 whole entry V559D) above, with D559V, L576P counted along it
Chain of Mitogen-activated protein kinase kinase kinase 20 (Q9NYL2 2-800 limits assumed): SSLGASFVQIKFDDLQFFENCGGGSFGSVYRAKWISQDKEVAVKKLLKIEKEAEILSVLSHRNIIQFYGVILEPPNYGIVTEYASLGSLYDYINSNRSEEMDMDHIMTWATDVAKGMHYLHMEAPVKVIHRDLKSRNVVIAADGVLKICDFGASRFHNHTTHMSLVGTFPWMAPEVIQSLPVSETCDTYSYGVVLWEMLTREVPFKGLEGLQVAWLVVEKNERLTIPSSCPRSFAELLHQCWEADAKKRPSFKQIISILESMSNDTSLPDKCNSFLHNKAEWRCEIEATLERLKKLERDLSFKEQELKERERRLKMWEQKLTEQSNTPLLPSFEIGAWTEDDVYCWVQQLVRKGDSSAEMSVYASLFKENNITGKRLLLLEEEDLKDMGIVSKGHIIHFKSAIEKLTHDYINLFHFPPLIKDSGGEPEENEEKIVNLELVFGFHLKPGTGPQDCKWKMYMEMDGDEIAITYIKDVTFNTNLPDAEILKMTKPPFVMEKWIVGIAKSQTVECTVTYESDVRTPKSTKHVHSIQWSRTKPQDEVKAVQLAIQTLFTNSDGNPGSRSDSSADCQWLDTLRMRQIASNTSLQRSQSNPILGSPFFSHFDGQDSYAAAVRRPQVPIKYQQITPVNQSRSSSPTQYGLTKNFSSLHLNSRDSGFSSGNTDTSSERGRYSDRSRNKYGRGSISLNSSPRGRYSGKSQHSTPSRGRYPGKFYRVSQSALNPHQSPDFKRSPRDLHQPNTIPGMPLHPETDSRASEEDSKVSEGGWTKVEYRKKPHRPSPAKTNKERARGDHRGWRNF
Chain of Mast/stem cell growth factor receptor Kit (Homo sapiens, UniProt P10721) (P10721 whole entry): as the sequence (P10721 whole entry V559D) above, with D559V counted along it

## COc1n[nH]c2ncc(C#Cc3c(F)ccc(NS(=O)(=O)c4cccc(C#N)c4)c3F)cc12
[1]
  Kd: 0.18 µM
[2]
  bioavailability: 20%
[3]
  Kd: 0.088 µM
[4]
  Kd: 0.05 µM
[5]
  Kd: 0.064 µM
[6]
  Kd: 0.045 µM
[7]
  IC50: > 10 µM
[8]
  inhibition: Dose-dependent effect
[9]
  inhibition: Dose-dependent effect
[10]
  AUC: 253794 µg/L/h
[11]
  Kd: 0.46 µM
[12]
  Kd: 0.022 µM
[13]
  Activity: 5.5%
[14]
  half-life: 34.6 h
[15]
  Activity: 0.9%
[16]
  inhibition: Dose-dependent effect
[17]
  Activity: 2.9%
[18]
  fraction unbound at 4 h, 1 µM: 0.002
[19]
  inhibition: Dose-dependent effect
[20]
  Activity: 3%
[21]
  inhibition: Dose-dependent effect
[22]
  Activity: 1.9%
[23]
  Activity: 0.95 g
[24]
  inhibition: Dose-dependent effect
[25]
  Kd: 0.064 µM
